{
  "source": "PubChem BioAssay AID624038",
  "about": "(The Scripps Research Institute Molecular Screening Center, 2012)",
  "note": "About 1,100 (0.31%) of roughly 360,000 compounds were called active.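 How the source made its calls: active means activation above the run cutoff, the mean activation of all test compounds plus 3 SD (cut at about 18% in these data); inactive means the rest.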 This excerpt belongs to a sample that is enriched for actives.",
  "data": [
    {"biological_target": "Muscarinic acetylcholine receptor M5 (Homo sapiens) (UniProt P08912)", "sequence (P08912 whole entry, looked up)": "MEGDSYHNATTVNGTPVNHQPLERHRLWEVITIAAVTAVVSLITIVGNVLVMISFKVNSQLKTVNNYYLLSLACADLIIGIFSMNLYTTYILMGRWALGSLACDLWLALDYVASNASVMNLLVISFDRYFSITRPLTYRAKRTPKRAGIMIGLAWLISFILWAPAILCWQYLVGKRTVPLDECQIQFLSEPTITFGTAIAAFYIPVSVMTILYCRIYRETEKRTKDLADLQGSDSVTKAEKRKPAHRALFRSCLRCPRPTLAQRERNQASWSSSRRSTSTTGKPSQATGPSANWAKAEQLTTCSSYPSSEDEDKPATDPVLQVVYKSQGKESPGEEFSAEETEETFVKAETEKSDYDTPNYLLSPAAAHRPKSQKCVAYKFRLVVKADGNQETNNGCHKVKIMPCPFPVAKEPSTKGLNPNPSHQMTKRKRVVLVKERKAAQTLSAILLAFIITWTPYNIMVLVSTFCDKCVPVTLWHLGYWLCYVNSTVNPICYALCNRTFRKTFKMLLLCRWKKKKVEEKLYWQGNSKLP", "assay": "CHRM5 PAMs potentiating acetylcholine calcium signal – CHO-K1 cells, Fluo-8 calcium fluorescence, primary screen (AID 624038)", "conditions": "CHO-K1 hM5, Fluo-8 calcium, ACh EC20 PAM; at 3 µM; hits give high values; 0% = ACh EC20, 100% = ACh EC100", "procedure,_shortened": "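system = human M5 receptor in CHO-K1 cells | compound = one concentration, 3 µM final (nominal) | schedule = Post-acetylcholine fluorescence recording 140 s | signal = Fluo-8 calcium dye fluorescence, kinetic read | benchmarks = low control EC20 acetylcholine (0%), high control EC100 acetylcholine (100%) | repeats = singlicate, one well per test compound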", "values": [
      {"smiles": "CC=C(C)C(=O)OC1CCN2CC=C(COC(=O)C(O)(C(C)OC)C(C)(C)O)C12", "note": "(stereo not given)", "activation": "19.2% (active)"},
      {"smiles": "COC(=O)CN(CCCl)P1(=O)OCCCN1CCCl", "note": "(stereo not given)", "activation": "-10.4% (inactive)"},
      {"smiles": "COc1ccc(-n2c(-c3ccccc3)nc3ccccc3c2=O)cc1", "activation": "14.8% (inactive)"},
      {"smiles": "O=[N+]([O-])c1cnc2ccc3ccccc3c2c1", "activation": "3.69% (inactive)"},
      {"smiles": "CCOP(=S)(OCC)SCOC(=O)NCC(=O)OC", "activation": "0.05% (inactive)"}
    ]}
  ]
}
